Bioassay records deposited in PubChem BioAssay by Broad Institute.
Cneo AK release = Cryptococcus neoformans lysis via adenylate kinase release; C. neoformans lysis, adenylate kinase release luminescence, 4 h; normalised: neutral wells 0, clomiphene wells 100; lysis activity, % at 15 µM; 360,000 compounds, 0.2% hits; AID 651654;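 active means mean lysis activity across replicates of at least 80%, whatever share of replicates individually reach that level; inactive means mean lysis activity below 80%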
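Material: C. neoformans cells; Schedule: 4 h static compound exposure, 37 °C, read 1 h post-reagent; Measured by: adenylate kinase release luminescence; Read-out: signal increase indicating cell lysis; Controls: Clomiphene as positive lysis control.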
PAX8 reporter = inhibitors of PAX8 transcriptional activity in RMG-I cells. AID 652154. RMG-I TPO-luciferase reporter, SteadyGlo, 24 h. 360,000 compounds, 1.2% hits. inhibition, % at 12.6 µM;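 active means mean replicate inhibition at least 60% with every replicate also reaching 60%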;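 further: luciferase light reporting Pax8 driven TPO promoter activity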
CDK5 p35 inh = CDK5/p35 (human) kinase inhibition. Q00535+Q15078. 330,000 compounds, 0.01% hits. inhibition, % at 10 µM. Recombinant CDK5/p35, ADP-Glo luminescence, 60 min;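 active means highest replicate inhibition of at least 50% and at least 75% of replicates reaching 50%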
dFosB activator = enhances mouse delta FosB homodimer DNA binding | purified delta FosB, TAMRA-CDK5 oligo fluorescence polarization; percent of positive-control signal above neutral wells | 340,000 compounds, 0.99% hits | P13346 | activation, % at 25 µM;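 active means mean activation above about 17%, with every replicate also reaching it, limit read from the data, passing the limit was not always enough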
Target sequence (P13346 whole entry, looked up): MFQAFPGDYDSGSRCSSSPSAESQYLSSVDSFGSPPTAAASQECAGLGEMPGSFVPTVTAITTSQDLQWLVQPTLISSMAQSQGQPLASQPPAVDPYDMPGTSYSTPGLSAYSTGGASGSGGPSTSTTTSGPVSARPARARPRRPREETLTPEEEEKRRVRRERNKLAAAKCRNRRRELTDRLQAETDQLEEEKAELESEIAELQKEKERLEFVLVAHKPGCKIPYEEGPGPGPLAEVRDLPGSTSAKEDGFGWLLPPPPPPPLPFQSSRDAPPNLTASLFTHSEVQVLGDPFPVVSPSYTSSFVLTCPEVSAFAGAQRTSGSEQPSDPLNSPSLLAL
Env fusion inh = blocks HIV Env-driven cell-cell fusion. inhibition, % at 12.3 µM. AID 651610. 360,000 compounds, 1.1% hits. HeLa-JRFL Env/CEM21 cell fusion, luciferase;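 active means mean replicate inhibition score of at least 50 and every replicate individually at or above 50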
INS-1E GSIS act = GLuc luminescence reporter in INS-1E cells, primary screen for activators of glucose-dependent secretion of insulin. INS-1E GLuc reporter insulin secretion, 2-3 h. AID 743287. activation, % at 16.6 µM. 370,000 compounds, 0.61% hits;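 active means lowest replicate activation of at least 40%, so every replicate reaches that level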
Hits are given with their value; . = inactive; ? = inconclusive; / = not tested or not shown; ! = a repeat was not active; [ ] = another dose, or the depositor's remark. Sampled rows, rich in hits. Any-hit rate of the full collection: about 2.9%.

SMILES | Cneo AK release | PAX8 reporter | CDK5 p35 inh | dFosB activator | Env fusion inh | INS-1E GSIS act
CCCNC(=O)N(C)C[C@H]1Oc2ncc(C3=CCCCC3)cc2C(=O)N([C@@H](C)CO)C[C@H]1C | . | / | / | / | . | .
C[C@@H]1CN([C@H](C)CO)C(=O)c2cc(NC(=O)CCCCCC(=O)Nc3ccccc3N)ccc2O[C@@H]1CN(C)Cc1ccc(Oc2ccccc2)cc1 | / | 71 | / | / | / | .
COc1ccc(-c2cnc3c(NC=O)cc(-c4cccc(NS(C)(=O)=O)c4)cn23)cc1OC | . | 112 | / | / | . | .
Cc1cc(C(=O)CN2C(=O)c3ccccc3S2(=O)=O)c(C)n1CC1CCCO1 (configuration not stated) | . | / | . | . | 115 | .
CC(=O)N(Cc1ccc(F)cc1)C1=C(NCCc2ccccc2)C(=O)c2ccccc2C1=O | . | 105 | . | . | 84 | /
Cc1cc(N2CCCC2=O)cc(C)c1S(=O)(=O)NCCOc1ccc(C(C)(C)C)cc1 | . | . | . | . | 84.8 | .
COCCNC(=O)C[C@@H]1C[C@H]2c3cc(N(C)C)ccc3O[C@H]2[C@@H](CO)O1 | . | . | / | / | 65.4[16.7 µM] | .
CC(C)(C)CC(C)(C)c1ccc(OCCOCC[N+](C)(C)Cc2ccccc2)cc1 | . | 77.9 | . | . | . | /
Cc1noc(C)c1S(=O)(=O)Nc1ccc2c(c1)C(=O)N([C@H](C)CO)C[C@H](C)[C@@H](CN(C)C(=O)Nc1ccccc1)OCCCC[C@@H](C)O2 | . | . | / | / | . | .
CO[C@H]1CN(C)C(=O)c2ccc(NC(=O)c3ccccc3F)cc2OC[C@@H](C)N(CC2CCOCC2)C[C@H]1C | . | . | / | / | / | .
COc1ccc2c(c1)C(C)=CC(C)(C)N2S(=O)(=O)c1ccc(Br)cc1 | / | 88 | . | . | . | .
CCOC(=O)c1ccc(NC(=O)O[C@H]2[C@H](OC(=O)Nc3ccc4c(c3)OCO4)[C@@H](OC(=O)Nc3ccc4c(c3)OCO4)[C@@H](OC)O[C@@H]2CO)cc1 | . | . | / | / | . | /
COCc1[nH]nc2c1C(c1ccc(C)cc1)NC2=O (configuration not stated) | / | . | / | / | . | 49.8
COC(=O)C[C@H]1CC[C@@H]2[C@H](COc3ccc(NS(=O)(=O)c4cccc(F)c4)cc3C(=O)N2C)O1 | . | . | / | / | . | .
COc1ccc(C(C)NCCC(c2ccc(OC(C)C)cc2)c2ccccc2OC)cc1 (configuration not stated) | / | . | . | . | ? | 134.3
COc1ccc(C(CCNCc2ccc(N(C)C)cc2)c2ccccc2)cc1 (configuration not stated) | . | . | . | . | 69 | .
O=C(CSc1nc2ccccc2c(=O)[nH]1)Nc1ccc(Br)cc1 | . | . | . | . | . | .
CCCCN(C(=O)c1cc(S(=O)(=O)N2CCCCCC2)ccc1OC)c1ccccc1 | . | / | . | . | 93 | .
Cc1ccc([N+](=O)[O-])cc1NC(=O)c1ccc2c(c1)OCO2 | / | . | . | . | . | .
O=C(CCN1C(=O)/C(=C/c2cccs2)SC1=S)Nc1ccccc1O | . | . | . | 21 | . | .
C[C@H]1CCCCO[C@@H](CN(C)Cc2ccc(C(F)(F)F)cc2)[C@@H](C)CN([C@@H](C)CO)C(=O)c2cc(NC(=O)Nc3ccc(C(F)(F)F)cc3)ccc2O1 | . | . | / | / | 81.9[16.7 µM] | .
CN(C)CC(=O)N[C@H]1CC[C@H](CC(=O)NCc2ccccc2F)O[C@@H]1CO | . | . | / | / | . | .
Cc1ccc(OCCn2c(=S)[nH]c3ccccc32)c(C(C)C)c1 | 97 | . | . | . | . | .
Cc1noc(C)c1NC(=O)N(C)C[C@@H]1OCCCC[C@H](C)Oc2ccc(NC(=O)c3ccncc3)cc2C(=O)N([C@@H](C)CO)C[C@H]1C | . | . | / | / | . | .
O=C(c1oc2ccccc2c1CSCc1ccccc1)N1CCN(c2ncccn2)CC1 | . | / | . | . | 55.6 | .
SMILES | Cneo AK release | PAX8 reporter | CDK5 p35 inh | dFosB activator | Env fusion inh | INS-1E GSIS act
COc1ccc2c3c(n(C)c2c1)[C@H](CO)N(C(=O)C1CCOCC1)CC31CN(C(=O)C2CCOCC2)C1 | / | . | / | / | / | .
O=C(C[C@@H]1C[C@H]2c3cc(NC(=O)C4CCOCC4)ccc3O[C@H]2[C@@H](CO)O1)NCc1ccccc1 | . | . | / | / | 90.2[16.7 µM] | .
CC1=CC(C)(C)N(S(=O)(=O)c2ccc(F)cc2)c2ccc(C)cc21 | . | / | . | . | . | .
CCNC(=O)[C@@H]1[C@@H](CO)[C@@H]2Cn3c(ccc(-c4ccc(F)cc4)c3=O)[C@@H]2N1Cc1ccccc1F | . | . | / | / | / | .
O=C(Nc1nc(-c2ccc([N+](=O)[O-])cc2)cs1)C1=COCCO1 | . | . | / | / | . | /
COc1cc(CN2CCc3ccccc3C2)ccc1O | / | . | . | . | . | 77
Cc1cccc(N=C2NC(=O)/C(=C/c3cccnc3)S2)c1 | / | . | . | . | . | 45
Cc1ccc(C)c(C(=O)Nc2nc3ccccc3[nH]2)c1 | . | . | . | . | . | 45
O=C(NCCN1CCOCC1)c1cccc(S(=O)(=O)N2CCCCC2)c1 | . | . | . | . | . | .
C[C@H](CO)N1C[C@H](C)[C@@H](CN(C)C(=O)Nc2cccc3ccccc23)Oc2ccc(NC(=O)CCCN(C)C)cc2C1=O | / | . | / | / | / | .
CCOc1ccc(N2C(=O)CS(=O)(=O)C2c2ccccc2)cc1 (configuration not stated) | . | . | / | / | . | /
O=C(c1cccs1)N(Cc1ccc(F)cc1)C1CCS(=O)(=O)C1 (configuration not stated) | . | . | . | . | . | .
C=C1C(=O)OC2C1CCC(C)C1C=CC(=O)C12C (configuration not stated) | / | 75 | . | . | / | .
CN1CCN(C(=O)C[C@H]2CC[C@H]3[C@@H](COC[C@@H](O)CN3C(=O)c3ccccc3F)O2)CC1 | . | . | / | / | . | .
Oc1ccc(Cc2ccccc2)c2cccnc12 | . | 87 | / | / | / | .
CCCC(=O)NC(c1cccs1)c1cc(Cl)c2cccnc2c1O (configuration not stated) | / | . | . | . | 73.8 | .
O=C1NCCc2c1[nH]c1ccc([N+](=O)[O-])cc21 | / | . | . | . | 67 | .
Cc1noc(C)c1S(=O)(=O)N(C)C[C@@H]1OCCCC[C@@H](C)Oc2ccc(NC(=O)Nc3ccc(C(F)(F)F)cc3)cc2C(=O)N([C@H](C)CO)C[C@H]1C | . | / | / | / | 83[16.7 µM] | .
O=C(N/N=C/c1ccccc1)c1n[nH]c2c1CCCC2 | . | . | . | . | . | .
C[C@@H]1CN([C@H](C)CO)C(=O)Cc2cc(NC(=O)C3CC3)ccc2O[C@H]1CN(C)S(=O)(=O)c1ccc(Cl)cc1 | . | . | / | / | / | .
